Rpn11 block: Rpn11 (PSMD14) deubiquitinase inhibitors, primary screen, biochemical, fluorescence polarization, uHTS. AID 588493, 2011. human 26S proteasome, Ub4-pepOG fluorescence polarization; 20S core pre-blocked with epoxomicin. 360,000 tested, 0.59% active. 26S proteasome non-ATPase regulatory subunit 14 (Homo sapiens), O00487. inhibition, % at 20 µM;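 active = inhibition at 20 µM, scaled to each plate's controls, above about 33%, limit read from the data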
Target sequence (O00487 whole entry, looked up): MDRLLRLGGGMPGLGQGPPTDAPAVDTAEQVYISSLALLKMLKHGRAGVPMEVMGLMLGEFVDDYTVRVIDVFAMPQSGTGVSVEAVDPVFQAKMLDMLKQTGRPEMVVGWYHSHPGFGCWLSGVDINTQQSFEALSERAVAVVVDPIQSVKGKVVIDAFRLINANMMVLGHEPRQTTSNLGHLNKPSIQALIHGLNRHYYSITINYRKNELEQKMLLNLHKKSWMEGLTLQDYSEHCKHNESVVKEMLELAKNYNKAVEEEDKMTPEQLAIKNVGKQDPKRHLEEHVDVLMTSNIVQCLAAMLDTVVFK
HNF4A DNA FP: change in binding of human HNF4A to DNA, primary screen, biochemical, fluorescence polarization, FITC-DNA; Hepatocyte nuclear factor 4-alpha (Homo sapiens), P41235; 1 h; activity change, % at 10 µM; 360,000 tested, 0.3% active; in the data active = activity change above about 30%, passing the limit was not always enough
SENP1 inh: human SENP1 catalytic domain inhibitors, primary screen, biochemical, FRET, uHTS; Sentrin-specific protease 1 (Homo sapiens), Q9P0U3; 360,000 tested, 0.21% active; AID 624204, 2012; recombinant SENP1 catalytic domain, CyPet-SUMO1-YPet FRET cleavage; inhibition, % at 10 µM;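 active = inhibition at least 30% at 10 µM, raw YFP signal under a set limit, fluorescence ratio 0.5 to 1.5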;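 also: 0% = enzyme with DMSO and 100% = no enzyme wells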
Target sequence (Q9P0U3 419-644 limits assumed): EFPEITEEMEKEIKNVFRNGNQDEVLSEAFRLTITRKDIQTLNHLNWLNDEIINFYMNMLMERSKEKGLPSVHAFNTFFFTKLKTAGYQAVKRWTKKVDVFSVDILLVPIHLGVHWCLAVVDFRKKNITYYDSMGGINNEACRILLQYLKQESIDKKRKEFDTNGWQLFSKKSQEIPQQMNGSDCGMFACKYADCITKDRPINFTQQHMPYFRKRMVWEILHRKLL
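material = recombinant human SENP1 catalytic domain, His6-tagged | quantity = 20 pM enzyme | reagent = 25 nM SUMO1 FRET substrate | compound dosing = 10 µM single point, 0.5% DMSO | timing = 50 min enzyme reaction, room temperature, light-protected | detection = FRET, CFP and YFP emission | control set = no-enzyme low, enzyme-DMSO high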
TPT1 inh: Candida albicans TPT1 enzyme inhibitors, primary screen, biochemical, fluorescence polarization | tRNA 2'-phosphotransferase TPT1 (Candida albicans SC5314) | recombinant caTPT1, FP RNA substrate dephosphorylation | inhibition, % at 5 µM | 300,000 tested, 0.81% active | AID 1962, 2009;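 active = inhibition above the mean of all tested compounds plus 3 SD, set per screening campaign, cut at about 24% in these data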;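 also: plate controls were DMSO alone for no effect and ferristatin control at 100 nM for full effect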
CSN inh: inhibitors of CSN-mediated cullin deneddylation, primary screen, biochemical, fluorescence polarization, uHTS | COP9 signalosome complex subunit 5 (Homo sapiens), Q92905 | Purified CSN, SCF-Nedd8-OG deneddylation | inhibition, % at 12.5 µM | 360,000 tested, 0.38% active | AID 651999, 2013;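 active = pattern-corrected inhibition above about 35%, with an unprinted fluorescence ratio check between 0.5 and 1.5, limit read from the data, passing the limit was not always enough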;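 also: 0% = enzyme with substrate and 100% = substrate without enzyme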
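Schedule: reaction 90 min, room temperature / Assay system: HEK293T-derived human Csn5 enzyme / Input: Csn5 at 0.24 nM final / Measure: inhibition of Csn5 cleavage, % / Control set: substrate-only high control, full reaction low control / Technique: fluorescence polarization of the substrate / Buffer or medium: Tris/NaCl/DTT buffer, pH 7.5 / Reagent: SCFSkp2-Nedd8OG substrate at 10 nM final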
caTPT1 confirm: Candida albicans TPT1 inhibitors, confirmation, biochemical, fluorescence polarization, triplicate; shares compounds with TPT1 inh; recombinant caTPT1, RNase T1 coupled; inhibition, % at 5 µM; 2,400 tested, 74% active;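 active = inhibition above the primary screen limit, the mean inhibition of all tested compounds plus 3 SD, cut at about 25% in these data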
RNase T1 inh: RNase T1 inhibitors, counter-screen for TPT1 inhibitor project, biochemical, fluorescence polarization; 2,400 tested, 83% active; AID 2153, 2009; RNase T1 cleavage, 1536-well; inhibition, % at 5 µM; shares compounds with TPT1 inh;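 active = inhibition above the solvent-only control well mean plus 3 SD, limit set per screening run, cut at about 23% in these data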;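 also: plate controls were DMSO wells with enzyme for no effect and wells without RNase T1 for full effect; inhibitors block cleavage so intact labeled substrate keeps polarization high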
Target sequence (P00651 whole entry, looked up): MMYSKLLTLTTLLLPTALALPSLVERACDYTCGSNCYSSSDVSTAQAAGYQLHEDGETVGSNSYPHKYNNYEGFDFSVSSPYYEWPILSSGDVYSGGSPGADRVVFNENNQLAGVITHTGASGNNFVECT
Active calls of the source: *; x = no result shown; + = active, no number. Most compounds without a hit are left out; they make up all but 1.6% or so of the library.

SMILES | Rpn11 block | HNF4A DNA FP | SENP1 inh | TPT1 inh | CSN inh | caTPT1 confirm | RNase T1 inh
CC(=Nc1ccc(Br)cc1)c1sc2ccccc2c1O | 26 | 17 | -35 | 78* | 7 | 88* | 95*
COCCCn1c(N)c(-c2nc3ccccc3n2C)c2nc3ccccc3nc21 | 37 | 18 | -23 | 46* | 12 | 46* | 59*
COc1cccc(/C=C/C(=O)c2c(O)cc(C)oc2=O)c1O | 1 | -2 | -45 | 33* | 4 | 2 | 7
Cc1cc(Br)ccc1OCC(=O)NNC(=O)c1cnccn1 | 1 | 0 | 0 | -1 | 2 | x | x
CNc1ccc(Br)cc(C(=O)/C=C/c2cccc(OC)c2OC)c1=O | -6 | 0 | -17 | 41* | 15 | 65* | 76*
CSCCC(C(=O)Nc1c(C)cccc1C)n1c(COc2ccc(C)cc2)nc2ccccc21 (centres undefined) | x | -2 | 2 | x | -1 | x | x
O=C(Nc1nnc(SCCN2CCOCC2)s1)C1CC(=O)N(c2ccccc2)C1 (centres undefined) | -2 | -2 | -1 | -7 | 0 | x | x
CC1Nc2ncnc(N3CCc4ccccc4C3)c2N(Cc2ccc(Br)cc2)C1=O (centres undefined) | 29 | 18 | 4 | 11 | 16 | x | x
Cc1cccc(N2CCN(C(=O)c3ccc4c(c3)NC(=O)C(CSCc3cccc(F)c3)N4)CC2C)c1 (centres undefined) | x | 81* | 35 | 98* | 33 | 99* | 110*
O=C(c1cc(F)c(F)c(F)c1F)N1CCN(Cc2ccc3c(c2)OCO3)CC1 | 10 | 1 | 2 | -4 | 0 | x | x
O=C(Nc1ccccc1N1CCCCC1)c1ccc(-c2cccc(Cl)c2)o1 | 8 | 3 | 4 | 0 | 0 | x | x
CCOc1ccc(C2CC(c3c(O)c4ccccc4oc3=O)=NN2c2ccccc2)cc1OC (centres undefined) | x | 64 | -34 | 69* | 64 | 80* | 82*
C[C@]12C=CC(=O)C=C1CC[C@@H]1C2=CC[C@]2(C)[C@@H](C(=O)CN3CCN(c4cc(N5CCCC5)nc(N5CCCC5)n4)CC3)CC[C@@H]12 | 34 | 6 | -67 | 31* | 5 | 29* | 41*
O=C1NC(c2ccco2)Nc2sc3c(c21)CCN(Cc1ccccc1)C3 (centres undefined) | x | 5 | -30 | 53* | 22 | 53* | 62*
CC(C)C[C@H]1CNC(=S)N1C[C@H]1CCCN1C[C@H](CC(C)C)N1C[C@H](CC(C)C)N(CCc2ccccc2)C1=S | 1 | 1 | -1 | x | 4 | x | x
CCOc1ccc(N2C(=O)CS/C2=C(\C(Cl)=C(Cl)Cl)[N+](=O)[O-])cc1 | 71* | 35* | 12 | 54* | 14 | 58* | 70*
C=CCN1C(=O)c2cccc3c(Br)ccc(c23)C1=O | 0 | 1 | -7 | 1 | 2 | x | x
CCNc1ccccc(C(=O)/C=C/c2ccc3c(c2)OCO3)c1=O | 3 | 3 | 14 | 26* | 13 | 15 | 19
CC1=C(C#N)C(=O)N(C2CCS(=O)(=O)C2)C(=O)/C1=C\c1ccco1 (centres undefined) | x | x | x | 74* | x | 85* | 10
CC1(C)Oc2ccc3ccc(=O)oc3c2/C(=C/NC2CCCCC2)C1=O | -8 | 1 | -1 | -2 | -2 | x | x
O=C1/C(=C/Nc2ccc3c(c2)OCO3)CCc2ccccc21 | 33 | 49* | 8 | 83* | 13 | 57* | 74*
CN1CCc2c(sc3nc(NN)n(Cc4ccccc4)c(=O)c23)C1 | 39 | 22 | -23 | 38* | 11 | 46* | 54*
CC(/C=C1\SC(=S)N(NC(=O)c2ccccc2C)C1=O)=C\c1ccccc1 | -34 | -2 | 0 | 7 | -1 | x | x
Cc1noc(C)c1C(=O)OCC(=O)/C=C1/N(C)c2ccccc2C1(C)C | 2 | 2 | -2 | x | 7 | x | x
CN(C)C(CNC(=O)c1cc(S(=O)(=O)N2CCOCC2)ccc1F)c1cccs1 (centres undefined) | 5 | 1 | -2 | x | 0 | x | x
SMILES | Rpn11 block | HNF4A DNA FP | SENP1 inh | TPT1 inh | CSN inh | caTPT1 confirm | RNase T1 inh
CCc1ccc(C2C(C#N)=C(N)OC3=C2C(=O)CCC3)s1 (centres undefined) | 4 | 1 | -11 | -3 | 1 | x | x
Cc1cc(NC2C3CC4CC(C3)CC2C4)n2ncnc2n1 (centres undefined) | -11 | 0 | 0 | 101* | 5 | 1 | 2
CN(C)c1ccc(/C=C(/NC(=O)c2ccccc2Cl)C(=O)NCCN2CCOCC2)cc1 | 22 | 5 | 16 | 47* | 5 | 120* | 128*
O=C1/C(=C/c2ccc3c(c2)OCO3)Oc2cc(OCC(=O)N3CCC[C@H]3C(=O)O)ccc21 | 16 | 1 | -18 | 10 | 5 | x | x
CSC1=NSC2=NC(=O)/C(=C\c3coc4ccccc4c3=O)C(=N)N12 | 24 | 48 | -27 | 62* | 55 | 61* | 65*
CC1=CS/C(=C(/C#N)C(=O)N2CCOCC2)N1c1ccccc1 | 0 | -1 | -1 | -4 | -1 | x | x
O=C(NCC(=O)N1CCN(c2ccccc2)CC1)c1ccc(Br)o1 | 3 | -4 | -2 | -2 | -4 | x | x
CCCc1cc(C(F)(F)F)c(C#N)c(=O)[nH]1 | -3 | 0 | -2 | 0 | 2 | x | x
O=C(N/N=C/c1c(O)ccc2ccccc12)c1ccc(CO)nc1 | x | 42* | -27 | 82* | 29 | 91* | 93*
CC(C)CC(=O)N1CCN(Cc2ccc3ccccc3c2)CC1 | 4 | 0 | -1 | -3 | 6 | x | x
O=C(Nc1ccc(F)cc1)c1cc(S(=O)(=O)Nc2ccc(F)cc2)cs1 | 2 | -2 | -1 | 5 | -1 | x | x
CSc1nc(-c2ccccc2)nc(SC)c1C(C)=O | -5 | 2 | 2 | 26* | -1 | 6 | 14
CCOc1cc(/C=C2/SC(=S)N(CC3CCCO3)C2=O)ccc1O (centres undefined) | x | 42* | -28 | 30* | 11 | 35* | 47*
Cc1ccc(CN(C)C(=O)c2ccccc2NC(=O)c2ccccc2)o1 | -6 | -3 | -3 | x | -6 | x | x
COc1cc2cc3c(N)c(C(=O)NCc4ccco4)sc3nc2cc1OC | 4 | 2 | 18 | 11 | -1 | x | x
CC(=O)Nc1ccc(S(=O)(=O)Nc2nc3ccccc3nc2Nc2ccc(O)c(C(=O)O)c2)cc1 | x | 27 | 10 | 43* | 19 | 24* | 33*
Cc1ccc(O)c(C(=O)c2cc(C#N)c(=O)n(CC3CCCO3)c2)c1 (centres undefined) | 9 | 3 | -8 | 2 | 2 | x | x

Compound activity deposited in PubChem by several laboratories.
